Key:
Format in all cases: cell-based
RAW 264.7 cells [1] = assay: Intracellular ROS by DCFH-DA probe in LPS-stimulated macrophages; details: Mus musculus, RAW264.7, read-out: ROS inhibition rate
In short: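 RAW 264.7 macrophages (DMEM/10% FBS, 37 °C, 5% CO₂) pre-treated with test compound for 24 h, then stimulated with LPS 1 μg mL⁻¹ for 4 h. Cells harvested, loaded with DCFH-DA for 30 min at 37 °C in the dark, and washed three times with PBS. DCF fluorescence read on a multimode imaging reader and […]. Mean ± SD of three independent experiments.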

RAW 264.7 cells [2] = assay: TNF-α secretion by ELISA in LPS-stimulated macrophages; details: pre-treatment 24 h, then LPS 1 μg mL^−1 for 4 h; ELISA of supernatant
RAW 264.7 cells [3] = assay: CCK-8 cell viability
In short: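 Mouse RAW 264.7 macrophages (passage ≤30) grown in DMEM with 10% FBS and 1% antibiotic-antimycotic at 37 °C under 5% CO₂. Seeded at 10⁵ per well and left overnight. Exposed to test compound at 0–200 μM for 24 h. Viability read with a CCK-8 kit as % cell viability; IC50 calculated by curve fitting. Mean ± SD of three independent experiments.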

RAW 264.7 cells [4] = assay: IL-6 secretion by ELISA in LPS-stimulated macrophages; details: pre-treatment 24 h, then LPS 1 μg mL^−1 for 4 h; ELISA of supernatant
In short: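 RAW 264.7 macrophages (within passage 30) grown in DMEM with 10% FBS and 1% antibiotic-antimycotic at 37 °C, 5% CO2. Test compound at 25, 50 and 100 μM (legend: 0, 25, 50 μM) for 24 h, then LPS 1 μg mL⁻¹ for 4 h. Supernatant IL-6 measured by commercial ELISA kit. Three independent experiments, mean ± SD, compared with the LPS group.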

Row | Compound | inhibition at 25 µM (RAW 264.7 cells [1]) | inhibition at 50 µM (RAW 264.7 cells [1]) | Prevention of LPS-induced TNF-α secretion (RAW 264.7 cells [2]) | Cytotoxicity (in words) (RAW 264.7 cells [3]) | Prevention of LPS-induced IL-6 secretion (RAW 264.7 cells [4])
1 | C=C(C[C@@H]1CCOc2ccc(C)cc21)c1ccccc1 [3ac] | -24% | 23% | no effect | – | –
2 | C=C(C[C@@H]1CCOc2ccccc21)c1ccc(C)cc1 [3aj] | – | – | – | little cytotoxicity | able to prevent LPS-induced IL-6 secretion
3 | C=C(C[C@@H]1CCOc2ccccc21)c1ccc(Cl)cc1 [3al] | – | – | – | – | able to prevent LPS-induced IL-6 secretion
4 | C=C(C[C@@H]1CCOc2ccccc21)c1ccccc1C [3am] | – | 29% | – | – | –
5 | C=C(C[C@@H]1CCSc2ccc(OC)cc21)c1ccccc1 [3aw] | – | – | – | – | able to prevent LPS-induced IL-6 secretion
6 | C=C(C[C@@H]1CCSc2ccc(C)cc21)c1ccccc1 [3ax] | 32% | 49% | no effect | – | –
7 | C=C(C[C@@H]1CCSc2ccccc21)c1ccccc1C [3bd] | – | 52% | – | – | –
8 | Cc1c(C)c2c(c(C)c1O)CCC(C)(C(=O)O)O2 (centres unmarked) [Trolox, reference compound] | -3% | 20% | – | – | –

Reference: PMC10580023 (RSC Advances, 2023)
